In the library only some 3% were active in any assay of this set; here they are far more common.
TRPC6 inh: inhibitors of mouse TRPC6 channel | Q61143 | HEK293-TRPC6, membrane potential dye, ACh-evoked depolarization; active compounds read low | B-score at 10 µM | 1.1% of 310,000 active;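 active = B-score under library mean minus 3 SD, initial fluorescence not abnormally high, positive integrated signal ratio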;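 note: B-score derived from integrated fluorescence ratio over the kinetic read; more negative B-score means stronger inhibition of depolarization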
Target sequence (Q61143 whole entry, looked up): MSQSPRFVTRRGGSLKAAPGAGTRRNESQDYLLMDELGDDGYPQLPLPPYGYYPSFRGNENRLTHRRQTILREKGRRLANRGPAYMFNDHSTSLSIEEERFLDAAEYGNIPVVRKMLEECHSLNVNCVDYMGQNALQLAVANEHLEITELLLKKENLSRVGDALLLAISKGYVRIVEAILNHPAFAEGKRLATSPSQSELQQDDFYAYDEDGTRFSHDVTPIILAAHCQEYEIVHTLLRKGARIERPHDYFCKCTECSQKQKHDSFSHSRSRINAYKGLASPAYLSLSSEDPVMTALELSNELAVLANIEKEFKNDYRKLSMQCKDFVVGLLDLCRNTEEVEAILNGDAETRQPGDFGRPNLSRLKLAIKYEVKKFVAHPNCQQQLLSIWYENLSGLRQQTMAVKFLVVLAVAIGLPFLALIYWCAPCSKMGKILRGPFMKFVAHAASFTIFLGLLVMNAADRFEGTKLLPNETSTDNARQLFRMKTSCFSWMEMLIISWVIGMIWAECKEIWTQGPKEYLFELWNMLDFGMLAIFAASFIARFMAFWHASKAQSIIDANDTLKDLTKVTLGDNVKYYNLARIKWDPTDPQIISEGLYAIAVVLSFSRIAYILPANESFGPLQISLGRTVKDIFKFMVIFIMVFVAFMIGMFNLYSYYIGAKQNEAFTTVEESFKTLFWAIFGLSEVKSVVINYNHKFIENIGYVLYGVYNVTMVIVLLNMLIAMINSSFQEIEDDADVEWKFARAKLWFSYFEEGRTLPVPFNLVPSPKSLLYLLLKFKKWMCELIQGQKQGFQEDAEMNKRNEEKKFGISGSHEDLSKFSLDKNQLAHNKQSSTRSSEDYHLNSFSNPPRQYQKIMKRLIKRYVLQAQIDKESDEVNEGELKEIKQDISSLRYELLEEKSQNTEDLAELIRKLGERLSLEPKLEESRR
Kir21 inh: inhibitors of mouse Kir2.1 inward-rectifier potassium channel; P35561; HEK293-Kir2.1, FluxOR thallium flux fluorescence; active compounds read low; B-score at 10 µM; 0.85% of 310,000 active;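 active = fluorescence ratio B-score at or below minus 3 SD of library scores, with starting-brightness B-score within 2 SD, cut at about -4.2 in these data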;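 note: channel flux triggered by added potassium and thallium sulfate stimulus; B-score of peak minus minimum fluorescence over baseline after thallium stimulus; more negative B-score means stronger Kir2.1 block with less thallium influx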
TRPC4 potent: allosterically enhances the mouse TRPC4 cation channel | 0.42% of 310,000 active | B-score at 10 µM | AID 2227 | HEK293 TRPC4beta/mu-opioid, DAMGO EC20, Fluo-4 Ca2+ flux; active compounds read high | Q9QUQ5;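 active = B-score of calcium response area above 5 SD of library B-scores, with initial fluorescence ratio within 5 SD of library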;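 note: B-score of integrated fluorescence ratio over time as area under calcium response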
TRPC4 inh: blocks the mouse TRPC4 cation channel; 0.39% of 300,000 active; Q9QUQ5; B-score at 10 µM; HEK293 TRPC4beta/mu-opioid, DAMGO-evoked Fluo4 calcium flux; active compounds read low;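 active = B-score over 3 SD under the library average, no early fluorescence shift, positive overall ratio signal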
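Assay system – HEK293 line stably carrying TRPC4beta and mu-opioid receptor · Doses – single dose · Detection – Fluo4 calcium-dye fluorescence, kinetic read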
TRPC6 act: mouse TRPC6 channel activation; Q61143; HEK293-TRPC6 membrane potential dye fluorescence; active compounds read high; B-score at 10 µM; 0.13% of 310,000 active;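 active = B-score of the integrated fluorescence ratio above library mean plus 3 SD, and starting fluorescence ratio within library mean plus 5 SD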;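 note: higher score means more depolarization so channel activation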
TRPC4 act: opens the mouse TRPC4 cation channel; Q9QUQ5; HEK293 TRPC4beta/mu-opioid, Fluo4 calcium fluorescence; active compounds read high; B-score at 10 µM; 0.49% of 310,000 active; AID 2237;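 active = B-score above 5 SD of library B-scores, and initial fluorescence ratio not above library mean plus 5 SD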;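 note: positive B-score marks a calcium rise read as TRPC4 activation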
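System – HEK293 cells stably co-expressing mouse TRPC4beta and mu-opioid receptor · Signal – Fluo4 calcium-sensitive dye fluorescence, kinetic, 1 Hz baseline · Benchmarks – buffer (low) and maximal DAMGO (high) · Read-out – B score of integrated fluorescence ratio per well · Incubation – dye loading 45 min room temperature, 110 s kinetic read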
HEK293 TRPC6 ctr: counter-screen for TRPC6 modulators: effect in parental HEK293 cells. shares compounds with TRPC6 inh. membrane potential dye fluorescence. membrane potential signal change, % at 10 µM. 51% of 2,400 active. AID 488924;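 active = membrane potential signal moves up or down beyond 5 SD from buffer-only wells, on both duplicate plates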
HEK293 MPD ctr 2: parental HEK293 nonspecific activity of TRPC6 modulators, second screen. inhibition, % at 10 µM. 14% of 2,400 active. membrane potential dye fluorescence; after compound, maximal acetylcholine stimulation. shares compounds with TRPC6 inh. AID 488926;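 active = membrane potential signal drops by more than 5 SD from the mean control signal, in both duplicate plates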;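 note: plate controls were acetylcholine ECmax control wells for no effect and buffer only wells for full effect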
TRPC4 ctr mod: tests whether TRPC6 modulators also affect mouse TRPC4; shares compounds with TRPC6 inh; HEK293 TRPC4/mu-opioid, membrane potential fluorescence; percent change from control (negative = decrease, positive = increase), % at 10 µM; 69% of 2,400 active;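 active = membrane potential signal moved up or down beyond 5 SD of buffer control wells, in both duplicate plates, actives on both sides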;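 note: plate controls were assay buffer wells for no effect and DAMGO maximal-effect wells for full effect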
TRPC4/MOR inh 2: second check of whether TRPC6 modulators also affect mouse TRPC4. HEK293 TRPC4/mu-opioid, membrane potential dye fluorescence; stimulated with maximal-effect DAMGO. 55% of 2,400 active. inhibition, % at 10 µM. shares compounds with TRPC6 inh;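 active = drop in membrane potential signal beyond 5 SD of the control wells in both duplicate plates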;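 note: TRPC4 counter screen for TRPC6 hits run under conditions tuned for TRPC6 not TRPC4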
TRPC6 inh conf: confirmation of mouse TRPC6 inhibitors | 43% of 3,300 active | shares compounds with TRPC6 inh | inhibition, % at 10 µM | HEK293-TRPC6, membrane potential dye, ACh-evoked depolarization;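 active = fluorescence ratio falls more than 5 SD below the full-stimulation control mean, in both duplicate runs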;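 note: integrated fluorescence ratio of peak minus minimum over baseline after agonist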
TRPC6 act confirm: mouse TRPC6 activator confirmation; shares compounds with TRPC6 inh; AID 488961; HEK293-TRPC6 membrane potential dye fluorescence, FDSS; 11% of 2,800 active; activation, % at 10 µM;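 active = ratio signal rise beyond 5 SD above unstimulated control wells' mean, seen in both duplicate runs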;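 note: plate controls were buffer EC0 wells for no effect and acetylcholine ECmax response for full effect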
Numbers without * were called inactive.

What do the screens show for `C[N+]1(CN2C(=O)C3C4C=CC(C4)C3C2=O)CCCCC1` (stereo not drawn)?
TRPC6 inh: -5.6*; Kir21 inh: 0.42; TRPC4 potent: inactive; TRPC4 inh: inactive; TRPC6 act: inactive; TRPC4 act: inactive; HEK293 TRPC6 ctr: inactive; HEK293 MPD ctr 2: inactive; TRPC4 ctr mod: inactive; TRPC4/MOR inh 2: inactive; TRPC6 inh conf: 48%*; TRPC6 act confirm: inactive

What do the screens show for `COc1ccc(Br)cc1CSC(=N)N`?
TRPC6 inh: inactive; Kir21 inh: -0.23; TRPC4 potent: inactive; TRPC4 inh: inactive; TRPC6 act: inactive; TRPC4 act: inactive

How did Cc1cc(NC(=O)CC2Oc3ccccc3NC2=O)ccc1Br (stereo not drawn) do in these assays?
TRPC6 inh: inactive; Kir21 inh: -2.4; TRPC4 potent: inactive; TRPC4 inh: inactive; TRPC6 act: inactive; TRPC4 act: inactive

Results for COc1ccc(C(=O)/C=C/c2cc(OC)c(O)c(OC)c2)c(F)c1 ?
TRPC6 inh: inactive; Kir21 inh: -1.9; TRPC4 potent: inactive; TRPC4 inh: inactive; TRPC6 act: 18*; TRPC4 act: inactive; HEK293 TRPC6 ctr: 288%*; HEK293 MPD ctr 2: inactive; TRPC4 ctr mod: 54%*; TRPC4/MOR inh 2: inactive; TRPC6 inh conf: inactive; TRPC6 act confirm: 108%*

What do the screens show for `S=C(NCCSCc1ccc(Cl)c(Cl)c1)Nc1ccccc1`?
TRPC6 inh: inactive; Kir21 inh: 0.66; TRPC4 potent: inactive; TRPC4 inh: inactive; TRPC6 act: inactive; TRPC4 act: inactive

What do the screens show for `COC(=O)c1cccc(NC(=O)CC2NCCNC2=O)c1` (stereo not drawn)?
TRPC6 inh: inactive; Kir21 inh: 0.44; TRPC4 potent: inactive; TRPC4 inh: inactive; TRPC6 act: inactive; TRPC4 act: inactive

How did CN1CCN(c2ccc(Nc3ccnc4cc(Cl)ccc34)cc2)CC1 do in these assays?
TRPC6 inh: -6.4*; Kir21 inh: -6.8*; TRPC4 potent: inactive; TRPC4 inh: inactive; TRPC6 act: inactive; TRPC4 act: inactive; HEK293 TRPC6 ctr: -106%*; HEK293 MPD ctr 2: inactive; TRPC4 ctr mod: -24%*; TRPC4/MOR inh 2: 52%*; TRPC6 inh conf: 46%*; TRPC6 act confirm: inactive

How did Cc1cc(C)nc(NS(=O)(=O)c2ccc(NC(=O)CSc3nc(-c4ccccc4)c(C#N)c(=O)[nH]3)cc2)n1 do in these assays?
TRPC6 inh: inactive; Kir21 inh: -0.02; TRPC4 potent: inactive; TRPC4 inh: inactive; TRPC6 act: 13*; TRPC4 act: inactive; HEK293 TRPC6 ctr: inactive; HEK293 MPD ctr 2: inactive; TRPC4 ctr mod: 10%*; TRPC4/MOR inh 2: inactive; TRPC6 inh conf: inactive; TRPC6 act confirm: 81%*

What do the screens show for `O=C(CN1C(=O)CCC1=O)Nc1cccc2c1C(=O)NC2=O`?
TRPC6 inh: inactive; Kir21 inh: -0.1; TRPC4 potent: inactive; TRPC4 inh: inactive; TRPC6 act: inactive; TRPC4 act: inactive

Screening data (PubChem)
